Reference: ChEMBL document CHEMBL1921795, “Discovery, synthesis, and structure-activity relationship development of a series of N-4-(2,5-dioxopyrrolidin-1-yl)phenylpicolinamides (VU0400195, ML182): characterization of a novel positive allosteric modulator of the metabotropic glutamate receptor 4 (mGlu(4)) with oral efficacy in an …” (J Med Chem, 2011)

Tests used:
Rattus norvegicus [1] = assay: Volume of distribution at steady state in Sprague-Dawley rat at 1 mg/kg, iv by LC/MS analysis; assay type: ADME, organism-based; parameters: dose 1 mg/kg, route intravenous; details: in vivo
How it was run: (§1)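 Male Sprague-Dawley rats (n=2, 250-300 g), carotid and jugular cannulated; 1 mg/kg iv via jugular catheter in 20% DMSO/80% saline. Arterial blood from pre-dose to 24 h, EDTA plasma analysed by LC/MS/MS; noncompartmental analysis of individual profiles.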

Rattus norvegicus [2] = assay: AUC (0 to 24 hrs) in Sprague-Dawley rat at 1 mg/kg, iv by LC/MS analysis; assay type: ADME, organism-based, Plasma; parameters: time < 24 hr, dose 1 mg/kg, route intravenous; details: in vivo
How it was run: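 Male Sprague-Dawley rats (n=2, 250-300 g) with carotid artery and jugular vein catheters, acclimated about one week, fed ad libitum. Dose given through the jugular catheter in 20% DMSO/80% saline at 1 mL/kg. Carotid blood drawn pre-dose and at 2, 7, 15, 30 min and 1, 2, 4, 7, 24 h into chilled EDTA tubes. Plasma measured by LC/MS/MS; parameters from noncompartmental analysis of individual profiles.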

Rattus norvegicus [3] = assay: AUC (0 to 24 hrs) in Sprague-Dawley rat at 10 mg/kg, po by LC/MS analysis; assay type: ADME, organism-based, Plasma; parameters: time < 24 hr, dose 10 mg/kg, route oral; details: in vivo
Rattus norvegicus [4] = assay: Cmax in Sprague-Dawley rat at 10 mg/kg, po by LC/MS analysis; assay type: ADME, organism-based; parameters: dose 10 mg/kg, route oral; details: in vivo
Rattus norvegicus [5] = assay: Half life in Sprague-Dawley rat at 1 mg/kg, iv by LC/MS analysis; assay type: ADME, organism-based; parameters: dose 1 mg/kg, route intravenous; details: in vivo; how it was run: as §1
Rattus norvegicus [6] = assay: Oral bioavailability in Sprague-Dawley rat at 10 mg/kg by LC/MS analysis; assay type: ADME, organism-based; details: in vivo
[7] = target: Metabotropic glutamate receptor 4 (Rattus norvegicus, UniProt P31423); assay: Positive allosteric modulator activity at rat mGlu4 receptor by thallium flux assay
[8] = target: Metabotropic glutamate receptor 4 (Rattus norvegicus) (UniProt P31423); assay: Positive allosteric modulation of rat mGlu4 receptor assessed as potentiation of glutamate-induced thallium flux relative to (-)-PHCCC; parameters: concentration or dose not given beside the values
[9] = target: Metabotropic glutamate receptor 4 (Rattus norvegicus) (UniProt P31423); assay: Positive allosteric modulator activity at rat mGlu4 receptor by thallium flux assay at 30 uM relative to glutamate
[10] = target: T1, Metabotropic glutamate receptor 4 (Homo sapiens, UniProt Q14833); assay: Positive allosteric modulation of human mGlu4 receptor expressed in CHO cells coexpressing Gqi5 assessed as potentiation of glutamate-induced calcium mobilization relative to (-)-PHCCC; assay type: functional, cell-based
How it was run: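 CHO cells stably expressing human mGlu4 with chimeric Gqi5, plated overnight, loaded 45 min at 37 °C with 1 µM Fluo-4 AM. Compound (10-point, 1:3 dilutions) was added about 2.5 min before an EC20 glutamate, then EC80 glutamate 2 min later. Ca2+ fluorescence read at 470/540 nm. Four-parameter logistic fit.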

[11] = target: T1, Metabotropic glutamate receptor 4; assay: Positive allosteric modulator activity at human mGlu4 receptor expressed in CHO cells expressing Gqi5 by calcium mobilization assay
Cytochrome P450 1A2 = target: T2, Cytochrome P450 1A2 (Homo sapiens, UniProt P05177); assay: Inhibition of CYP1A2 in human liver microsomes using phenacetin as substrate
T2 sequence (P05177 whole entry): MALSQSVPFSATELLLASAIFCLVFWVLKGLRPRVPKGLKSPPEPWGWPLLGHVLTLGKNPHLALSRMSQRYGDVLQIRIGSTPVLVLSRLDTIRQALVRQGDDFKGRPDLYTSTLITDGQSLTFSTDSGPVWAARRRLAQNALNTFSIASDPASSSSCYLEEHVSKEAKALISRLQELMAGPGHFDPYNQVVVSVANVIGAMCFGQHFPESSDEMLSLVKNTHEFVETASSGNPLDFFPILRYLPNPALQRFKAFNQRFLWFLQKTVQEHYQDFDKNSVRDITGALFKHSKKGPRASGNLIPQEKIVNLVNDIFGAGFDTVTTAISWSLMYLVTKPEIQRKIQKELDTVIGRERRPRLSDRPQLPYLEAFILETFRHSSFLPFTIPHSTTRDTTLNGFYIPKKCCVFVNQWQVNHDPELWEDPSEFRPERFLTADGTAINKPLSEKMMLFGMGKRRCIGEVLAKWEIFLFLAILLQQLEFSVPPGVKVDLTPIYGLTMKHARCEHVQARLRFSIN

Cytochrome P450 2D6 = Cytochrome P450 2D6 (Homo sapiens, UniProt P10635); assay: Inhibition of CYP2D6 in human liver microsomes using […] as substrate; assay type: ADME, Microsome
How it was run: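 Pooled human liver microsomes (0.1 mg/mL) with probe cocktail (phenacetin 10 µM, diclofenac 5 µM, dextromethorphan 5 µM, midazolam 2 µM) in 0.1 M phosphate pH 7.4; compound 100 nM–30 µM in duplicate, 15 min preincubation at 37 °C, then 1 mM NADPH for 8 min. LC/MS/MS of metabolite formation; IC50 derived.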

Cytochrome P450 2C9 = Cytochrome P450 2C9 (Homo sapiens, UniProt P11712); assay: Inhibition of CYP2C9 in human liver microsomes using diclofenac as substrate
Cytochrome P450 2C9, sequence (P11712 whole entry): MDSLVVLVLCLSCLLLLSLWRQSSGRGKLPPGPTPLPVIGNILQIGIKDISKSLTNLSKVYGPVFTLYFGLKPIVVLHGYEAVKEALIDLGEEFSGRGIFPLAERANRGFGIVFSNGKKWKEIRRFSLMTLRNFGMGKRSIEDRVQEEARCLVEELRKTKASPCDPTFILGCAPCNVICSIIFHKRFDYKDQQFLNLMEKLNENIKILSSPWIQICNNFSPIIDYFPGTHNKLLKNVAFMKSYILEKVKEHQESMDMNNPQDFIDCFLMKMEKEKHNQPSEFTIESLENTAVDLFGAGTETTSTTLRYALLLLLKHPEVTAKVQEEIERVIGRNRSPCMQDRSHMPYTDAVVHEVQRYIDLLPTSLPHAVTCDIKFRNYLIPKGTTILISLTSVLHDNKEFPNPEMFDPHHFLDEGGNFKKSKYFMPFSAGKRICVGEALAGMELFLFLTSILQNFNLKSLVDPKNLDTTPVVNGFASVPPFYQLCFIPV

Metabotropic glutamate receptor 4 (Rattus norvegicus), sequence (P31423 whole entry): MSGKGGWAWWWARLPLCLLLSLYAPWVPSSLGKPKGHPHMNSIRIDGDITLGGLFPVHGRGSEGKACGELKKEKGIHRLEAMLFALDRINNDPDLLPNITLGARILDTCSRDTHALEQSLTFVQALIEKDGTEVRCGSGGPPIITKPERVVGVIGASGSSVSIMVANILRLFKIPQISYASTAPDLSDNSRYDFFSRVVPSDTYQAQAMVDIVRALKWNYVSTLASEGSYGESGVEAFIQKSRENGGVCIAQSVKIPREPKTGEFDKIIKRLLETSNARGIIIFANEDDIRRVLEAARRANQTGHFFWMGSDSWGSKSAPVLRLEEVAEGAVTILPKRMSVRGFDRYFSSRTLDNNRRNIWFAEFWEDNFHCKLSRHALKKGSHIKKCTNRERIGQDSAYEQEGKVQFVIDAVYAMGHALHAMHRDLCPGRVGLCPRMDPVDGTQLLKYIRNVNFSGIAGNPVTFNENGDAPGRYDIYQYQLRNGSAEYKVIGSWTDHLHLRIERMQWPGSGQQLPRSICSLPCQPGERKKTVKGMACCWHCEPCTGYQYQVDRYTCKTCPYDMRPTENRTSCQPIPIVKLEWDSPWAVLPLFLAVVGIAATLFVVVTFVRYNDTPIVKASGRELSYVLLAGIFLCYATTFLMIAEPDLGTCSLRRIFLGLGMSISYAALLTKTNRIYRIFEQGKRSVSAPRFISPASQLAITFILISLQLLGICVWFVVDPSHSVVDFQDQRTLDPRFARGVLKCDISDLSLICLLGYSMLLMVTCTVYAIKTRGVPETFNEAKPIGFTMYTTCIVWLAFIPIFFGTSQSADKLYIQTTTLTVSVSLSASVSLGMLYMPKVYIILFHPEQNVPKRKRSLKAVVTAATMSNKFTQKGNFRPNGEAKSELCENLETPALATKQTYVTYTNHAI
T1 sequence (Q14833 whole entry): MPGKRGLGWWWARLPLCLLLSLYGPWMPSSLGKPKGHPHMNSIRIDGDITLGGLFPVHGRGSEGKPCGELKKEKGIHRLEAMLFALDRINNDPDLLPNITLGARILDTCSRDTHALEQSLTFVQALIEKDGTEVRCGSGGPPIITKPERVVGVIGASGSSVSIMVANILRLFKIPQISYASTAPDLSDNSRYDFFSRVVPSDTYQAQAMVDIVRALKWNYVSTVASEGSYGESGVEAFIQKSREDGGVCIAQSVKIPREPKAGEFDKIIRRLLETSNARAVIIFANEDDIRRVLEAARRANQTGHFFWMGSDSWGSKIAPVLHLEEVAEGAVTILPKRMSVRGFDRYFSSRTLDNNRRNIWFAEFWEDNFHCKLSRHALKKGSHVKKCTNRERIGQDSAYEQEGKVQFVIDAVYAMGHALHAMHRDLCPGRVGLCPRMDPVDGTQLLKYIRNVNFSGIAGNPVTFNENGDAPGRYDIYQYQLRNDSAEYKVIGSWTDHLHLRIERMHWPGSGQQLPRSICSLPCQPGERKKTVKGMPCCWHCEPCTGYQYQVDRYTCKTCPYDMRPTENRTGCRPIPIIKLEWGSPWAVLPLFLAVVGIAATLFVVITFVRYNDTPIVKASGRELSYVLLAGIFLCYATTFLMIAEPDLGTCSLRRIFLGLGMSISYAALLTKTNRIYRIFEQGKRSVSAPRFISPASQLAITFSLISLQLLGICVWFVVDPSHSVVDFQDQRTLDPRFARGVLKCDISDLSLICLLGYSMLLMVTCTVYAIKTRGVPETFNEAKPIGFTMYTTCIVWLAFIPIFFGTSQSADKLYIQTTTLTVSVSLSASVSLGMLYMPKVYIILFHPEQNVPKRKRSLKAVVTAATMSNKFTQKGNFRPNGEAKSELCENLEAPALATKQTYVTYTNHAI
Metabotropic glutamate receptor 4 (Rattus norvegicus, UniProt P31423), sequence (P31423 whole entry): as the sequence (P31423 whole entry) above
Cytochrome P450 2D6, sequence (P10635 whole entry): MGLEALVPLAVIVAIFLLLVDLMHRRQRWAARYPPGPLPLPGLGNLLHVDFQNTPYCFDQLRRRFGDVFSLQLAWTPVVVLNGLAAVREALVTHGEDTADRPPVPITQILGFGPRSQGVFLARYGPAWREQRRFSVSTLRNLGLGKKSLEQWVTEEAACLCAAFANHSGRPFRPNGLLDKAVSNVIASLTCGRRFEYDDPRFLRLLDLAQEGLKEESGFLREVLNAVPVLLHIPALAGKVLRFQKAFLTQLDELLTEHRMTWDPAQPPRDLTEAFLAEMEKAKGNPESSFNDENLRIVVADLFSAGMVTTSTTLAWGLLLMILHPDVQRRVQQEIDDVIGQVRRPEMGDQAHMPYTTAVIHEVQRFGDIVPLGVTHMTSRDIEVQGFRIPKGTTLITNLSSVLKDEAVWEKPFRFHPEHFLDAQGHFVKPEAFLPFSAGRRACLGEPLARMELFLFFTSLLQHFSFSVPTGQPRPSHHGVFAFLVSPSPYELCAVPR

Cl.O=C(Nc1ccc(N2C(=O)CC3(CCCCC3)C2=O)c(Cl)c1)c1ccccn1
Vdss (Rattus norvegicus [1]): 5.5 L/kg
AUC (Rattus norvegicus [2]): 346 ng·h/mL
AUC (Rattus norvegicus [3]): 813 ng·h/mL
Cmax (Rattus norvegicus [4]): 18.3 ng/mL
t1/2 (Rattus norvegicus [5]): 1.56 h
F (Rattus norvegicus [6]): 24.6%

O=C(Nc1ccc(N2S(=O)(=O)c3ccccc3S2(=O)=O)cc1)c1nccs1
EC50 [7]: 0.201 µM
Activity [8]: 127%
fold change (FC) [9]: 4.7
Activity [10]: 122%
EC50 [11]: 0.353 µM

COc1cc(NC(=O)c2ccccn2)ccc1Cl
IC50 (Cytochrome P450 1A2): < 0.1 µM
IC50 (Cytochrome P450 2D6): > 30 µM
IC50 (Cytochrome P450 2C9): > 30 µM

O=S1(=O)c2ccccc2S(=O)(=O)N1c1ccc(NC2(c3ccccn3)CC2)cc1
Activity [10]: 62.7%
EC50 [11]: 6.4 µM

O=C(Nc1ccc(N2C(=O)[C@@H]3[C@H](C2=O)[C@@H]2CC[C@H]3O2)c(Cl)c1)c1ccccn1
Activity [10]: 90%
EC50 [11]: 1.3 µM

O=C(Nc1ccc(N2S(=O)(=O)c3ccccc3S2(=O)=O)cc1)c1ccncn1
EC50 [7]: 0.242 µM
Activity [8]: 103%
fold change (FC) [9]: 3.3
Activity [10]: 100%
EC50 [11]: 0.179 µM

O=C(Nc1ccc(N2S(=O)(=O)c3ccccc3S2(=O)=O)cc1F)c1ccccn1
Activity [10]: 67.7%
EC50 [11]: 1.1 µM

O=C(Nc1ccc(N2S(=O)(=O)c3ccccc3S2(=O)=O)cc1)C1CCCCC1
Activity [10]: 48.3%
EC50 [11]: 0.765 µM

O=S1(=O)c2ccccc2S(=O)(=O)N1c1ccc(NCc2ccccn2)cc1
Activity [10]: 110%
EC50 [11]: 1.8 µM

O=C(Nc1ccc(N2C(=O)CCC2=O)c(Cl)c1)c1ccccn1
Activity [10]: 74%
EC50 [11]: 6.2 µM

O=C(Nc1ccc(N2S(=O)(=O)c3ccccc3S2(=O)=O)cc1)c1ccccc1
Activity [10]: 65%
EC50 [11]: 0.402 µM

CC1(C)CC(=O)N(c2ccc(NC(=O)c3ccccn3)cc2Cl)C1=O
Activity [10]: 82%
EC50 [11]: 1.4 µM

CC1(c2ccccc2)CC(=O)N(c2ccc(NC(=O)c3ccccn3)cc2Cl)C1=O (racemic)
Activity [8]: 131%
fold change (FC) [9]: 16.7
Activity [10]: 124%

O=C(Nc1ccc(N2S(=O)(=O)c3ccccc3S2(=O)=O)cc1)c1cncs1
Activity [10]: 39.7%
EC50 ([11]; cho): Not Active

CC1(C)[C@@H]2C(=O)N(c3ccc(NC(=O)c4ccccn4)cc3Cl)C(=O)[C@@H]21
Activity [8]: 105%
fold change (FC) [9]: 5.5
Activity [10]: 100%
